The source of these data is ChEMBL document CHEMBL3399974, “Discovery and SAR of novel series of imidazopyrimidinones and dihydroimidazopyrimidinones as positive allosteric modulators of the metabotropic glutamate receptor 5 (mGlu5)” (Bioorg Med Chem Lett, 2015).

The term EC50 denotes the concentration giving half of the maximal effect. Broadly, the Emax is the size of the effect at its maximum, as opposed to the concentration needed.

Series [1] has as its target T1, Metabotropic glutamate receptor 5 (Rattus norvegicus, UniProt P31424). Briefly: Positive allosteric modulation at rat mGluR5 expressed in HEK293 cells by calcium mobilization assay. Format: functional, cell-based. An outline of the steps:
(§1)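 HEK293 cells stably expressing rat mGlu5 were run in a 'triple add' calcium mobilization assay that detects agonism, PAM and NAM activity together. Response amplitude was expressed as % of the maximal response to 100 µM glutamate. Values are the mean of three or more independent determinations.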

For series [2], the target named is Metabotropic glutamate receptor 5 (Rattus norvegicus) (UniProt P31424). Briefly: Positive allosteric modulation at rat mGluR5 expressed in HEK293 cells assessed as amplitude of response at 30 uM by calcium mobilization assay relative to glutamate. Type of series: functional, cell-based. In a few lines: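 HEK293 cells stably expressing rat mGlu5 were used in a calcium mobilization assay. Test compound was given at 30 µM, and response amplitude is expressed as percent of the maximal response to 100 µM glutamate. Values are the average of three or more independent determinations.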
Metabotropic glutamate receptor 5 (Rattus norvegicus), sequence (P31424 21-1203 limits assumed): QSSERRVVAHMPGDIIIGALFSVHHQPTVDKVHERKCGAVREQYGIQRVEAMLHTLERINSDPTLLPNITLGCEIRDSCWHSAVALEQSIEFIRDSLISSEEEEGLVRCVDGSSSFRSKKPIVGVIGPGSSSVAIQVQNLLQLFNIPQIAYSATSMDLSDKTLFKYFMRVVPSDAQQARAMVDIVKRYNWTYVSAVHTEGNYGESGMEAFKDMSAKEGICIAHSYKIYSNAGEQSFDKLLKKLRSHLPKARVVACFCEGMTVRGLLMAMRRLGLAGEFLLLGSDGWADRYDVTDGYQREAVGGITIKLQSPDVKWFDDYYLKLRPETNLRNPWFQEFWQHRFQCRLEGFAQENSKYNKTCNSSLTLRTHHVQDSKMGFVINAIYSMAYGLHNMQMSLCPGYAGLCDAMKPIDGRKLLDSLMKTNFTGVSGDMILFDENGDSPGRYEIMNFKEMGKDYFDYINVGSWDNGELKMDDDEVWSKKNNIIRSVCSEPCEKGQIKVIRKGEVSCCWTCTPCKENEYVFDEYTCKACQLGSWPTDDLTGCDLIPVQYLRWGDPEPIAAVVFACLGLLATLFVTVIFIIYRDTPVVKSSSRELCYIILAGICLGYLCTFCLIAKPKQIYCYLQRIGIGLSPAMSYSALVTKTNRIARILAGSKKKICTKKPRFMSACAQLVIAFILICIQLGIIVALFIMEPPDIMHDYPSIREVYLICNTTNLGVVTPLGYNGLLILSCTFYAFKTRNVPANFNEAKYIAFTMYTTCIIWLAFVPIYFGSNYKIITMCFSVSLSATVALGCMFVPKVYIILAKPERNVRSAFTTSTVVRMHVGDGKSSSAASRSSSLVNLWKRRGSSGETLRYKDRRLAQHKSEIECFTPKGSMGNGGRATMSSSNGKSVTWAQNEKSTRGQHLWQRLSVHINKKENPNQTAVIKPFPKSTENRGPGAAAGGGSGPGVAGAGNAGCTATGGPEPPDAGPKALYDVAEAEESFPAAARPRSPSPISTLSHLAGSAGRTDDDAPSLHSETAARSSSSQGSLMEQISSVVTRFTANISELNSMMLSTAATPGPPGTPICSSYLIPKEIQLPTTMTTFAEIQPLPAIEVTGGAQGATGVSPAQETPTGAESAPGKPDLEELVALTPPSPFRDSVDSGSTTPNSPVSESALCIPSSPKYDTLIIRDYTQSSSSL
Background: Calcium flux is commonly read through the fluorescence of an indicator in the cells.

Series [3] is described as follows: Drug metabolism in human liver microsomes assessed as compound metabolized at 1 uM after 15 mins. Format: ADME. Conditions: read-out: Drug metabolism. In a few lines: (§2)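 Test compound at 1 µM was incubated for 15 min with liver microsomes (human for HLM, rat for RLM). Read-out was % of compound metabolized.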
Background: Liver microsomes are a subcellular fraction often used to study metabolism.

Series [4] concerns the target Metabotropic glutamate receptor 5 (Rattus norvegicus) (UniProt P31424). The series can be described thus: Negative allosteric modulation at rat mGluR5 expressed in HEK293 cells by calcium mobilization assay relative to glutamate. Conditions: 30 uM.
Series [5] is described as follows: Drug metabolism in rat liver microsomes assessed as compound metabolized at 1 uM after 15 mins. Format: ADME. To be noted: read-out: Drug metabolism. In a few lines:
as §2

In series [6] the target is T1, Metabotropic glutamate receptor 5. Briefly: Negative allosteric modulation at rat mGluR5 expressed in HEK293 cells by calcium mobilization assay. Format: functional, cell-based. In a few lines:
as §1

Series [7] deals with Metabotropic glutamate receptor 2 (Homo sapiens, UniProt Q14416). The series can be described thus: Positive allosteric modulation at mGluR2 (unknown origin).
Metabotropic glutamate receptor 2, sequence (Q14416 whole entry): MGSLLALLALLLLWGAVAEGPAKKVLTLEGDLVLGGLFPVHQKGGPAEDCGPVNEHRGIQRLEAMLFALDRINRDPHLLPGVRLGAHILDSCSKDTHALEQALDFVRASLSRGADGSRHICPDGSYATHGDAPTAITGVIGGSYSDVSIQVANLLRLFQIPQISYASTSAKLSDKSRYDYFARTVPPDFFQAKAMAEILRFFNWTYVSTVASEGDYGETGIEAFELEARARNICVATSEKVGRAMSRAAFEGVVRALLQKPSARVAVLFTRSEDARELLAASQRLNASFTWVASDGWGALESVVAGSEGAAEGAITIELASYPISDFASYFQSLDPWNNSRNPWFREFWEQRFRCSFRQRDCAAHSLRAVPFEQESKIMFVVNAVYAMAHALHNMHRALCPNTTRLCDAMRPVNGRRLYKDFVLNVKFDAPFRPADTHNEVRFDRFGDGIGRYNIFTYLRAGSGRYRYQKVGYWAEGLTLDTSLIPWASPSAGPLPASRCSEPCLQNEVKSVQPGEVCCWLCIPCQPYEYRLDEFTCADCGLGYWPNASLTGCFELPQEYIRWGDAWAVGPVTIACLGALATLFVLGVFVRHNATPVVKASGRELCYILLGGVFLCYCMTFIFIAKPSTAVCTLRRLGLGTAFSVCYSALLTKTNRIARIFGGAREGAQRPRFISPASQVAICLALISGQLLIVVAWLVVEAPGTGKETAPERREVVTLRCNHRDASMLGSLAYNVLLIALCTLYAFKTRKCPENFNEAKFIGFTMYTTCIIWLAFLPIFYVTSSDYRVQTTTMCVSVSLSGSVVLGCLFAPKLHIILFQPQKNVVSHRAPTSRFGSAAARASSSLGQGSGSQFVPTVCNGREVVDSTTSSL
Series [8] deals with Metabotropic glutamate receptor 4 (Homo sapiens, UniProt Q14833). Briefly: Positive allosteric modulation at mGluR4 (unknown origin).
The target in series [9] is Metabotropic glutamate receptor 6 (Homo sapiens, UniProt O15303). Briefly: Positive allosteric modulation at mGluR6 (unknown origin).
The target of series [10] is Metabotropic glutamate receptor 3 (Homo sapiens, UniProt Q14832). The series can be described thus: Negative allosteric modulation at mGluR3 (unknown origin).
Metabotropic glutamate receptor 3, sequence (Q14832 whole entry): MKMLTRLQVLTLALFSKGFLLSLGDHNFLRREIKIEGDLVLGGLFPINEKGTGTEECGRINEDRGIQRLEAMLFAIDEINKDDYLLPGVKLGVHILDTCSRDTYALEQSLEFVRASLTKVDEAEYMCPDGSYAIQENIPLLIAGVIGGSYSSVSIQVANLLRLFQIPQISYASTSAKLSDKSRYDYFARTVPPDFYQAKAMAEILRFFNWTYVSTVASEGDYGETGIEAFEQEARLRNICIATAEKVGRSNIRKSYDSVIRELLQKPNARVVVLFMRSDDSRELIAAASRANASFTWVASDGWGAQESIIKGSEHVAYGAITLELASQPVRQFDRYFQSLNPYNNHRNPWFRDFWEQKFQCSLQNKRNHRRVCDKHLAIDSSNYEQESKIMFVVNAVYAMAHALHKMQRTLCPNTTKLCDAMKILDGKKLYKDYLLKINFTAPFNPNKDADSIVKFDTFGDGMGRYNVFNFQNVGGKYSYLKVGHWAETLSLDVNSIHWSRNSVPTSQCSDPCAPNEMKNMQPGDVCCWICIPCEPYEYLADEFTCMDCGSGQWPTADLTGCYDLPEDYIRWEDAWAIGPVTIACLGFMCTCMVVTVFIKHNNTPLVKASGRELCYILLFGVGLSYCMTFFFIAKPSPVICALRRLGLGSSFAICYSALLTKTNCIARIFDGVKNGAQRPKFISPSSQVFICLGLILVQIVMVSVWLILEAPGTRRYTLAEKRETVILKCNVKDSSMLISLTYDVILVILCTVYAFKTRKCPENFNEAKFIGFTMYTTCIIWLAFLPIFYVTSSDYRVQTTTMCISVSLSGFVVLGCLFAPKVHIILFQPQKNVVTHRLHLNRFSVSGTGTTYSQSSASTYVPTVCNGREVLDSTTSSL
Series [11] concerns the target Metabotropic glutamate receptor 7 (Homo sapiens, UniProt Q14831). The series can be described thus: Positive allosteric modulation at mGluR7 (unknown origin).
For series [12], the target named is Metabotropic glutamate receptor 1 (Homo sapiens, UniProt Q13255). The series can be described thus: Positive allosteric modulation at mGluR1 (unknown origin).
The nature of series [13]: Plasma protein binding in human. Format: ADME, cell-free.
Series [14] has as its target Metabotropic glutamate receptor 8 (Homo sapiens, UniProt O00222). The series can be described thus: Positive allosteric modulation at mGluR8 (unknown origin).
A short description of series [15]: Plasma protein binding in rat. Type of series: ADME, cell-free.

T1 sequence (P31424 whole entry): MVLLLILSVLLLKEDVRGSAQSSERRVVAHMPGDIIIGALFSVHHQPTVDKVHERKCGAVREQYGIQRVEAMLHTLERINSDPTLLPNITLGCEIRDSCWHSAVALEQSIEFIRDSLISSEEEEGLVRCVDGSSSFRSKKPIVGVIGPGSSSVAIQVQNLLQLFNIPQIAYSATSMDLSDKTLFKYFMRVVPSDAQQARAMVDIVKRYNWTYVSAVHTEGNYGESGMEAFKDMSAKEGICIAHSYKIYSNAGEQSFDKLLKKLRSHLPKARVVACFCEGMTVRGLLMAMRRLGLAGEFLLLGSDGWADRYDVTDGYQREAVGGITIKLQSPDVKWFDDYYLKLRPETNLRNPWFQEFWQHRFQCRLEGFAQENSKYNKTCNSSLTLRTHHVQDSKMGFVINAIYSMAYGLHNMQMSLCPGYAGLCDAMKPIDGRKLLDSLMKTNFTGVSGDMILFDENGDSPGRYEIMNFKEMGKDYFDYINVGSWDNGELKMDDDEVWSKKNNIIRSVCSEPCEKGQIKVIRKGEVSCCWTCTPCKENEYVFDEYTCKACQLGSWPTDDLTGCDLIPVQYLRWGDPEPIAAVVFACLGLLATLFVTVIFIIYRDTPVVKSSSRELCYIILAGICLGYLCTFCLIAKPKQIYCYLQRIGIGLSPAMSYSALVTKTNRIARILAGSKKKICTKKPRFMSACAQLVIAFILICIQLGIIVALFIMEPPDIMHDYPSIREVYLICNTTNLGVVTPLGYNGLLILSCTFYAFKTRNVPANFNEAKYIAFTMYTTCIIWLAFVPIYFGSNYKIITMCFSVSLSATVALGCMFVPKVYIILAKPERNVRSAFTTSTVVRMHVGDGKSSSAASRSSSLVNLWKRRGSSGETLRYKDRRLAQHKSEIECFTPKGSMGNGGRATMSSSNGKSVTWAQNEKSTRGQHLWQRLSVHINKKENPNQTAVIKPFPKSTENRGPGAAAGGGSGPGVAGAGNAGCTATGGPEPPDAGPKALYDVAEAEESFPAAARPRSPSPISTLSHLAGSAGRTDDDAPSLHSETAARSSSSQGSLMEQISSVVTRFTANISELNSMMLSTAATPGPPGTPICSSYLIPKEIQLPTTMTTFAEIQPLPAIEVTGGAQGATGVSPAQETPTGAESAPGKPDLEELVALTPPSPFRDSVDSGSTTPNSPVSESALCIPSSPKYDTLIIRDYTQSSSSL
Metabotropic glutamate receptor 8, sequence (O00222 whole entry): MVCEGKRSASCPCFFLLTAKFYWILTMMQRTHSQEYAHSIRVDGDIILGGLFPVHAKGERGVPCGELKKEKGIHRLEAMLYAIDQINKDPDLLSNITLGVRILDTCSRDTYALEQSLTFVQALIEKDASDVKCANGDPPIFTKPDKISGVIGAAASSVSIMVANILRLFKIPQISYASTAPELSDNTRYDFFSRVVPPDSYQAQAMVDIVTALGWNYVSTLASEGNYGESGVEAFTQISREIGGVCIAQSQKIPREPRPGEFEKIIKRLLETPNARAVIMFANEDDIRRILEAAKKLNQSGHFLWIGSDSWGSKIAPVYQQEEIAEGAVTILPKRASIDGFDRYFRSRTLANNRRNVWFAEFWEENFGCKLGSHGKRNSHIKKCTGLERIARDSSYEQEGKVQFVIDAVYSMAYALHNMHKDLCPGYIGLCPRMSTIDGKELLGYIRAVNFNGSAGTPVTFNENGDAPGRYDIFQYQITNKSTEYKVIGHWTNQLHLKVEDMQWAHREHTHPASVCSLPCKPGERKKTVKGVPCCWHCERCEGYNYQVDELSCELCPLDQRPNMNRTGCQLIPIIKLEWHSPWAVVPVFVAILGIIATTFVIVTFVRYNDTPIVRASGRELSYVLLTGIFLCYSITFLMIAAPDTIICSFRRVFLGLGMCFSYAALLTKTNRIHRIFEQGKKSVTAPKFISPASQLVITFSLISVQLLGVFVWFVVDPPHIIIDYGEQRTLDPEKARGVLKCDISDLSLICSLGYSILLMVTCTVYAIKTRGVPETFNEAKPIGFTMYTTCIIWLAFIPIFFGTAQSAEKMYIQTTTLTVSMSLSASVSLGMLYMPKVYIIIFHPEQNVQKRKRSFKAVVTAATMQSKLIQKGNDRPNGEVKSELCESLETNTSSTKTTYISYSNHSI

`Cc1ccnc(-n2ccc3nc(COc4ccccc4)cn3c2=O)c1`: the EC50 in [1] is 5100 nM. Besides, the maximum response (Emax) in [2] stood at 64%.
Regarding `Cc1cn(-c2ccc(F)cc2)c(=O)n2cc(COc3ccccc3)nc12`, the metabolised at 0.25 h, 1 µM is 36% in series [3] and 71% in series [5]. The IC50 amounted to 16 nM in [4] and 1000 nM in [6] (read-out: IC50).
For `O=c1n(-c2ccc(F)cc2)ccc2nc(COc3ccccn3)cn12`, in series [1], the EC50 is 3170 nM. For the same compound, the maximal response (Emax) in series [2] worked out at 88%.
On the same counts, the results for `Cc1cc2nc(COc3ccccc3)cn2c(=O)n1-c1ccc(F)cc1` are 2070 nM and 60%.
In the case of `Cc1ccc(-n2ccc3nc(COc4ccccc4)cn3c2=O)nc1`, the concentration for a half-maximal effect (EC50) in series [1] came out at 2000 nM. Besides, the maximal response (Emax) in series [2] worked out at 84%.
Consider `Cc1c(COc2ccccc2)nc2n1C(=O)N(c1ccc(F)cc1)CC2`, for which the results for the metabolised at 0.25 h, 1 µM in series [3] and in series [5] were 21% and 46%, respectively. Further, the IC50 in series [4] is 529 nM; in series [6] (read-out: pIC50 (converted)), 525 nM.
As to `Cc1cc(-n2ccc3nc(COc4ccccc4)cn3c2=O)ncc1F`, the metabolised at 0.25 h, 1 µM in series [3] stood at 17%; in series [5], 49%. The concentration for a half-maximal effect (EC50) in [1] stood at 435 nM. Moreover, the Emax in series [2] was 77%.
In the case of `Cc1cccc(OCc2cn3c(=O)n(-c4ccc(F)cc4)ccc3n2)c1`, the 50% effective concentration (EC50) in series [1] was 344 nM. For the same compound, in series [2], the Emax worked out at 30%.
For the compound `Cc1cccc(-n2ccc3nc(COc4ccccc4)cn3c2=O)n1`, the EC50 in series [1] was 3580 nM. In addition, the Emax in series [2] was determined as 64%.
Consider `Cc1cc(N2CCc3nc(COc4ccccc4)cn3C2=O)ncc1F`, for which the concentration for a half-maximal effect (EC50) in [1] was 371 nM. The Emax in [2] was 87%.
For `O=c1[nH]ccc2nc(COc3ccccc3)cn12`, in [1], the EC50 is over 30000 nM. Moreover, in series [2], the Emax amounted to 19%.
As to `O=c1n(Cc2ccccc2)ccc2nc(COc3ccccc3)cn12`, the half-maximal effective concentration (EC50) in [1] was determined as 1590 nM. Also, the Emax in series [2] turned out to be 93%.
Regarding `O=C1N(c2ccc(F)cn2)CCc2nc(COc3ccccc3)cn21`, the results for the metabolised at 0.25 h, 1 µM in series [3] and in series [5] were 1% and 14%, respectively. Moreover, in series [1], the 50% effective concentration (EC50) was determined as 359 nM. Moreover, in series [2], the Emax was 66%.
For `Cc1cc(N2CCc3nc(COc4ccccc4)cn3C2=O)ccc1F` the same measures were 10%, 37%, 130 nM and 91%.
Take `O=C1N(c2cccc(F)c2)CCc2nc(COc3ccccc3)cn21`: the values for the metabolised at 0.25 h, 1 µM in [3] and in [5] were 20% and 78%, respectively. Besides, the EC50 in series [1] was 218 nM. Moreover, the Emax in series [2] came to 82%.
As for `O=c1n(-c2ccc(F)cc2)ccc2nc(COc3cccnc3)cn12`, in series [1], the EC50 is over 10000 nM. Besides, the maximal effect (Emax) in [2] came to 65%.
`O=c1n(-c2ccc(F)cc2)ccc2nc(COc3ccc(F)cc3)cn12`: the metabolised at 0.25 h, 1 µM in [3] was 11%; in series [5], 29%. In addition, in series [1], the half-maximal effective concentration (EC50) turned out to be 375 nM. Besides, the maximal effect (Emax) in [2] was found to be 85%.
In the case of `O=c1n(-c2ccc(F)cc2)ccc2nc(COc3ccccc3)c(Cl)n12`, the metabolised at 0.25 h, 1 µM is 6% in series [3] and 73% in series [5]. The IC50 was 5 nM in series [4] and 218 nM in series [6] (read-out: IC50).
Turning to `O=c1n(-c2cccc(F)c2)ccc2nc(COc3ccccc3)cn12`, the metabolised at 0.25 h, 1 µM in series [3] came to 47%; in series [5], 71%. Moreover, in [1], the EC50 was found to be 514 nM. Besides, the maximal response (Emax) in series [2] is 69%.
In the case of `O=C1N(c2ccc(F)cc2)CCc2nc(COc3cccc(F)c3)cn21`, the metabolised at 0.25 h, 1 µM stood at 0% in series [3] and 29% in series [5]. The concentration giving a half-maximal response (EC50) in [1] turned out to be 69 nM. Besides, the Emax in series [2] stood at 72%.
Regarding `O=c1n(-c2ccc(F)cc2)ccc2nc(COc3ccccc3)cn12`, the EC50 was over 10000 nM in [7]; over 10000 nM in series [8]; over 10000 nM in series [9]; 310 nM in series [1]; over 10000 nM in series [11]; over 10000 nM in series [12]. This compound had an EC50 in series [14] of over 10000 nM. The IC50 in series [10] was 630 nM. The figures for the metabolised at 0.25 h, 1 µM in series [3] and in [5] were 14% and 27%, respectively. In series [2], the Emax was found to be 83%. The PPB came to 96.4% in series [13] and 93.1% in [15].
Regarding `O=C1N(c2ccc(F)cc2)CCc2nc(COc3ccccc3)c(Cl)n21`, the IC50 was 133 nM in series [4] and 132 nM in [6] (read-out: pIC50 (converted)).
With `Cn1ccc2nc(COc3ccccc3)cn2c1=O`, the EC50 in [1] is over 10000 nM. The Emax in series [2] is 67%.
Regarding `Cc1nc(-n2ccc3nc(COc4ccccc4)cn3c2=O)ccc1F`, the metabolised at 0.25 h, 1 µM is 8% in series [3] and 50% in series [5]. In addition, the half-maximal effective concentration (EC50) in series [1] stood at 375 nM. Moreover, in series [2], the maximal effect (Emax) came out at 77%.
As for `O=c1n(-c2ccc(F)c(F)c2)ccc2nc(COc3ccccc3)cn12`, in series [1], the concentration giving a half-maximal response (EC50) is 230 nM. Also, in series [2], the maximum response (Emax) stood at 93%.
For the compound `O=C1N(c2ccc(F)cc2)CCc2nc(COc3ccc(F)cc3)cn21`, the figures for the metabolised at 0.25 h, 1 µM in series [3] and in series [5] were 3% and 11%, respectively. In addition, the EC50 in [1] was 197 nM. In addition, the maximum response (Emax) in series [2] worked out at 88%.
As for `O=c1n(-c2ccc(F)cn2)ccc2nc(COc3ccccc3)cn12`, in [1], the concentration giving a half-maximal response (EC50) turned out to be 587 nM. The Emax in series [2] turned out to be 87%.
`O=c1n(-c2ccc(F)cc2)ccc2nc(COc3cccc(F)c3)cn12`: the metabolised at 0.25 h, 1 µM in series [3] stood at 13%; in [5] it was 28%. In addition, in [1], the concentration giving a half-maximal response (EC50) was 230 nM. Moreover, the maximal response (Emax) in [2] turned out to be 91%.
Regarding `Cc1ccc(N2CCc3nc(COc4ccccc4)cn3C2=O)nc1`, the metabolised at 0.25 h, 1 µM in series [3] amounted to 35%; in series [5], 98%. Moreover, the 50% effective concentration (EC50) in [1] amounted to 485 nM. In addition, in series [2], the maximal response (Emax) turned out to be 74%.
Regarding `Cc1nc(N2CCc3nc(COc4ccccc4)cn3C2=O)ccc1F`, the results for the metabolised at 0.25 h, 1 µM in [3] and in series [5] were 31% and 93%, respectively. In addition, the EC50 in series [1] amounted to 183 nM. Also, in series [2], the Emax is 91%.
In the case of `O=c1n(CC2CC2)ccc2nc(COc3ccccc3)cn12`, in series [1], the 50% effective concentration (EC50) came to 1120 nM. The maximum response (Emax) in [2] was found to be 47%.
For `Cc1cccc(OCc2cn3c(n2)CCN(c2ccc(F)cc2)C3=O)c1`, the concentration giving a half-maximal response (EC50) in series [1] is 285 nM. Also, in series [2], the Emax worked out at 47%.
With `CN(C)c1cccc(-n2ccc3nc(COc4ccccc4)cn3c2=O)n1`, the metabolised at 0.25 h, 1 µM was 66% in series [3] and 90% in series [5]. Moreover, the EC50 in [1] was 284 nM. For the same compound, the Emax in series [2] was determined as 87%.
